Laboratory results: ChEMBL document CHEMBL4033777, “Next-Generation Hypoxic Cell Radiosensitizers: Nitroimidazole Alkylsulfonamides” (J Med Chem, 2018)
Converted amounts (≈) assume the structure as drawn.

Legend:
[1] = Solubility of the compound in alphaMEM containing 5% FCS and 1% DMSO by HPLC analysis; format: physicochemical
Outline: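 Saturated drug solutions were incubated at 37 °C in αMEM with 5% FCS and 1% DMSO. Dissolved drug was quantified by HPLC.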

HCT-116 [2] = assay: Hypoxia radiosensitization activity in human HCT116 cells assessed as survival ratio by measuring ratio of cell survival with 15 Gy radiation in absence to presence of compound at anoxic IC50 preincubated for 1 hr followed by 15 Gy irradiation measured after 10 days by methylene blue staining-based cell counting method; format: functional
Outline: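 Anoxic HCT116 cells were seeded at 10^5/well and treated at the anoxic IC50 concentration for 1 h at room temperature. They were irradiated with 15 Gy (60Co, ~2 Gy/min) in a sealed steel box, then plated clonogenically. Colonies of >50 cells were counted […]. SR15 = survival with radiation / survival with drug + radiation.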

[3] = Electrophilicity of the compound in pH 7 phosphate buffer assessed as one-electron reduction potential
Outline: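 The one-electron reduction potential was set by pulse radiolysis equilibria at pH 7.0 (2.5 mM phosphate), established within 20 µs against benzylviologen, methylviologen or triquat. ΔE came from equilibrium constants via the Nernst equation, at three concentration ratios and 22 ± 2 °C.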

HCT-116 [4] = assay: Cytotoxicity against human HCT116 cells at anoxic IC50 incubated for 1 hr at 21 degC by clonogenic survival assay; conditions: hct-116, 1 h
HCT-116 [5] = assay: Cytotoxicity against human HCT116 cells incubated for 4 hrs under anaerobic condition measured after 5 days by sulforhodamine B assay; format: functional, cell-based
Outline: (§1)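 STR-authenticated, mycoplasma-free HCT116 cells in αMEM + 5% FCS were seeded at 700 cells/well and allowed 2 h to attach. Drug was added from DMSO stocks (<1% DMSO) in serial 3-fold dilutions for 4 h, oxic or anoxic (Pd-catalyst anaerobic chamber, medium pre-equilibrated ≥3 days). After washing, cells regrew for 5 days before SRB staining and IC50 determination.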

HCT-116 [6] = assay: Cytotoxicity against human HCT116 cells incubated for 4 hrs under aerobic condition measured after 5 days by sulforhodamine B assay; format: cell-based; outline: as §1
HCT-116 [7] = assay: Hypoxic cytotoxicity ratio of IC50 for human HCT116 cells under oxic condition to IC50 for human HCT116 cells under anoxic condition
Outline: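 HCT116 cells, 700 per well and attached 2 h, got a 4 h exposure to 3-fold serial dilutions (<1% DMSO) under air or in a Pd-catalyst anaerobic chamber with pre-equilibrated medium. Cells were washed, regrown 5 days, and stained with sulforhodamine B to give IC50. HCR = oxic IC50 / anoxic IC50.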

HCT-116 [8] = assay: In vivo hypoxia radiosensitization activity in human HCT116 cells xenografted in NIH-III mouse assessed as survival ratio by measuring ratio of cell survival with 12.5 Gy radiation in absence to presence of compound at 2.20 mmol/kg, iv pretreated as single dose for 10 mins followed by irradiation measured after 18 hrs by excision assay; format: functional
Mus musculus [9] = assay: Drug level in NIH-III mouse assessed as maximum achievable dose at 10 ml/kg, iv; format: ADME; conditions: in vivo
Outline: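 Non-tumor-bearing female NIH-III mice (~20 g) received freshly prepared solutions i.v. at 10 mL/kg in 0.9% saline with 1% DMSO, or saline with 2 molar equivalents NaHCO3 for phosphate prodrugs. MAD was the maximum dose that dissolved in the injection volume.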

[10] = Tmax in tumor of NIH-III mouse xenografted with human HCT116 cells at 2.20 mmol/kg, iv administered as single dose by HPLC analysis; format: ADME, organism-based, Neoplasm; conditions: 2.2 mmol/kg
Outline: (§2)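 Female NIH-III mice bearing subcutaneous HCT116 tumors (10^6 cells; ~300 mm3) got a single i.v. dose at the MAD or 75% of the MTD. Vehicle was saline with 1% DMSO, or saline with 2 equivalents of NaHCO3 for the phosphates. Plasma and tumor were sampled at multiple times by cardiac puncture and excision, drug was measured by HPLC, and Tmax came from noncompartmental analysis.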

Plasma = assay: Cmax in plasma of NIH-III mouse xenografted with human HCT116 cells at 2.20 mmol/kg, iv administered as single dose by HPLC analysis; format: ADME, organism-based; set-up: dose 2.2 mmol/kg, route intravenous; conditions: in vivo
Outline: (§3)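 Female NIH-III mice bearing subcutaneous HCT116 xenografts (10^6 cells inoculated). At ca. 300 mm3 tumor size, a single i.v. dose was given at the MAD or 75% of the MTD. Vehicle was 0.9% saline with 1% DMSO, or saline with 2 molar equivalents NaHCO3 for phosphate prodrugs. Plasma and tumor were sampled at multiple times by cardiac puncture and excision, assayed by HPLC, and analysed noncompartmentally.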

[11] = Tmax in plasma of NIH-III mouse xenografted with human HCT116 cells at 2.20 mmol/kg, iv administered as single dose by HPLC analysis; format: ADME, organism-based; conditions: 2.2 mmol/kg; outline: as §2
[12] = Cmax in tumor of NIH-III mouse xenografted with human HCT116 cells at 2.20 mmol/kg, iv administered as single dose by HPLC analysis; format: ADME, organism-based, Neoplasm; set-up: dose 2.2 mmol/kg, route intravenous; conditions: in vivo; outline: as §3
Mus musculus [13] = assay: Toxicity in NIH-III mouse xenografted with human HCT116 cells assessed as change in body weight with 12.5 Gy radiation at 2.20 mmol/kg, iv administered as single dose; conditions: in vivo
HCT-116 [14] = assay: (§4) Hypoxia radiosensitization activity in human HCT116 cells assessed as sensitizer enhancement ratio by measuring ratio of radiation dose for 1% survival in absence to presence of compound at 0.08 mM preincubated for 1 hr followed by irradiation measured after 10 days by methylene blue staining-based cell counting method relative to misonidazole; format: functional
HCT-116 [15] = assay: (§5) Hypoxia radiosensitization activity in human HCT116 cells assessed as survival ratio by measuring ratio of cell survival with radiation in absence to presence of compound at 0.08 mM preincubated for 1 hr followed by 6 to 29 Gy irradiation measured after 10 days by methylene blue staining-based cell counting method relative to misonidazole; format: functional
HCT-116 [16] = assay: as §5, with “method” for “method relative to misonidazole”; format: functional
HCT-116 [17] = assay: as §4, with “method” for “method relative to misonidazole”; format: functional
HCT-116 [18] = assay: as §5, with “0.11” for “0.08”, “method” for “method relative to misonidazole”; format: functional
HCT-116 [19] = assay: as §5, with “0.11” for “0.08”; format: functional
HCT-116 [20] = assay: as §4, with “0.68” for “0.08”; format: functional
HCT-116 [21] = assay: as §4, with “0.68” for “0.08”, “method” for “method relative to misonidazole”; format: functional
HCT-116 [22] = assay: as §5, with “0.68” for “0.08”; format: functional
HCT-116 [23] = assay: as §5, with “0.68” for “0.08”, “method” for “method relative to misonidazole”; format: functional
HCT-116 [24] = assay: as §5, with “2.1” for “0.08”, “method” for “method relative to misonidazole”; format: functional
HCT-116 [25] = assay: as §4, with “2.1” for “0.08”, “method” for “method relative to misonidazole”; format: functional
HCT-116 [26] = assay: as §4, with “2.1” for “0.08”; format: functional

SMILES	solubility [1] [mM]	Ratio (HCT-116 [2])	Activity (HCT-116 [4])	IC50 (HCT-116 [5]) [µM]	Ratio IC50 (HCT-116 [7])	other results
COCCNS(=O)(=O)CCn1cnc([N+](=O)[O-])c1	16 (≈ 4.45 mg/mL)	9	Non-Toxic	> 5300		Activity [3]: -538 mV
O=C(O)CCNS(=O)(=O)Cn1ccnc1[N+](=O)[O-]	72.1 (≈ 20.1 mg/mL)	2	Non-Toxic	4400	1	IC50 (HCT-116 [6]): 380 to 4800 µM
O=C(O)CNS(=O)(=O)Cn1ccnc1[N+](=O)[O-]	59.3 (≈ 15.7 mg/mL)	4	Non-Toxic	900	10	IC50 (HCT-116 [6]): 380 to 4800 µM
O=[N+]([O-])c1nccn1CCS(=O)(=O)NCCOP(=O)(O)O						Ratio (HCT-116 [8]): 2.9; Drug uptake (Mus musculus [9]): 2.2 mmol/kg; Tmax [10]: 10 min; Cmax (Plasma): 1140 µM; Tmax [11]: 10 min; Cmax [12]: 390 µM
O=[N+]([O-])c1nccn1CS(=O)(=O)NCCOP(=O)(O)O	185 (≈ 61.1 mg/mL)					Ratio (HCT-116 [8]): 10; Drug uptake (Mus musculus [9]): 2.2 mmol/kg; Tmax [10]: 10 min; Cmax (Plasma): 900 µM; Activity (Mus musculus [13]): Non-Toxic; Tmax [11]: 10 min; Cmax [12]: 320 µM
O=[N+]([O-])c1nccn1CS(=O)(=O)NCCN1CCOCC1	450 (≈ 144 mg/mL)	10.5	Non-Toxic	80	50	IC50 (HCT-116 [6]): 380 to 4800 µM; fold change (FC) (HCT-116 [14]): 0.89; fold change (FC) (HCT-116 [15]): 0.51; Ratio (HCT-116 [16]): 3.9; Ratio (HCT-116 [17]): 1.28
COCCNS(=O)(=O)Cn1cncc1[N+](=O)[O-]			Non-Toxic			Ratio (HCT-116 [18]): 1.9; fold change (FC) (HCT-116 [19]): 0.44
O=[N+]([O-])c1cn(CCS(=O)(=O)NCCO)cn1	> 100	6.3	Non-Toxic	10900	1	
O=[N+]([O-])c1cncn1CS(=O)(=O)NCCOP(=O)(O)O						Ratio (HCT-116 [8]): 13; Drug uptake (Mus musculus [9]): 2.2 mmol/kg; Tmax [10]: 30 min; Cmax (Plasma): 1100 µM; Activity (Mus musculus [13]): Non-Toxic; Tmax [11]: 10 min; Cmax [12]: 140 µM
COCC(O)Cn1ccnc1[N+](=O)[O-] (configuration not stated) [MISONIDAZOLE]	> 100	7.1	Non-Toxic	530	>62.44	Activity [3]: -389 mV
O=[N+]([O-])c1cn(CS(=O)(=O)NCCN2CCOCC2)cn1		7	Non-Toxic	3300	1.3	
O=[N+]([O-])c1cn(CS(=O)(=O)NCCO)cn1				> 6000	<0.5	
O=[N+]([O-])c1nccn1CS(=O)(=O)NCCN1CCCC1	16.1 (≈ 4.88 mg/mL)	1.7	Non-Toxic	11	96	IC50 (HCT-116 [6]): 380 to 4800 µM
Cc1ncc([N+](=O)[O-])n1CCS(=O)(=O)NCCCN(C)C	> 53.8	8	Non-Toxic	1200	3	
COCCNS(=O)(=O)CCn1ccnc1[N+](=O)[O-]	59.4 (≈ 16.5 mg/mL)	6.4	Non-Toxic	400	5	IC50 (HCT-116 [6]): 380 to 4800 µM; Activity [3]: -391 mV
Cc1ncc([N+](=O)[O-])n1CCS(=O)(=O)N1CCN(C)CC1	14.5 (≈ 4.6 mg/mL)	1.8	Non-Toxic	1600	0.6	
Cc1ncc([N+](=O)[O-])n1CCS(=O)(=O)N1CCOCC1	2.77 (≈ 0.843 mg/mL)	1.33	Non-Toxic	38	1.5	
O=[N+]([O-])c1cncn1CCS(=O)(=O)NCCOP(=O)(O)O						Ratio (HCT-116 [8]): 2.6; Drug uptake (Mus musculus [9]): 2.2 mmol/kg
COCCNS(=O)(=O)Cn1ccnc1[N+](=O)[O-]			Non-Toxic			IC50 (HCT-116 [6]): 380 to 4800 µM; fold change (FC) (HCT-116 [15]): 0.78; Ratio (HCT-116 [16]): 2.9
Cc1ncc([N+](=O)[O-])n1CCS(=O)(=O)N1CCC(N(C)C)CC1	46.5 (≈ 16.1 mg/mL)	12	Non-Toxic	700	2.9	fold change (FC) (HCT-116 [20]): 1.15; Ratio (HCT-116 [21]): 1.67; fold change (FC) (HCT-116 [22]): 2.3; Ratio (HCT-116 [23]): 25
CCN(CC)CCNS(=O)(=O)CCn1c([N+](=O)[O-])cnc1C	45.7 (≈ 15.2 mg/mL)	9	Non-Toxic	1300	2	
O=[N+]([O-])c1cncn1CS(=O)(=O)NCCN1CCOCC1		60	Non-Toxic	2100	1.4	Ratio (HCT-116 [24]): 8.2; Ratio (HCT-116 [25]): 1.43; fold change (FC) (HCT-116 [26]): 1.01
Cc1ncc([N+](=O)[O-])n1CCS(=O)(=O)NCCN1CCOCC1	44.1 (≈ 15.3 mg/mL)	2.71	Non-Toxic	800	1.4	
COCCCNS(=O)(=O)CCn1c([N+](=O)[O-])cnc1C	17 (≈ 5.21 mg/mL)	5	Non-Toxic	3700	1.2	
Cc1ncc([N+](=O)[O-])n1CCS(=O)(=O)NCCO	> 49.3	3.4	Non-Toxic	400	1.3	fold change (FC) (HCT-116 [20]): 0.82; Ratio (HCT-116 [21]): 1.176; fold change (FC) (HCT-116 [22]): 0.36; Ratio (HCT-116 [23]): 1.616
